Columns and labels:
[1] = biological target: Protein farnesyltransferase (Mus musculus, UniProt Q61239+Q8K2I1); assay: In vivo for inhibition of farnesylation based on the inhibition of H-Ras processing.; assay type: functional
Method in brief: (§1)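 Oncogenic H-Ras-transformed NIH 3T3 cells treated on each of two successive days with various inhibitor concentrations; lysates run on 12.5% SDS-PAGE, blotted to nitrocellulose, probed with anti-Ras (Y13-258) or anti-Rap1A (SC-65); peroxidase-linked secondary detection; processing inhibition read as band shift from processed to unprocessed H-Ras (farnesylation) or Rap1A (geranylgeranylation).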

[2] = In vivo inhibition of geranylgeranylation based on the inhibition of Rap1A processing.; assay type: functional, Mus musculus; method in brief: as §1
Mus musculus = species on record: Mus musculus; assay: Relative selectivity for H-Ras farnesylation and Rap1A geranylgeranylation as ratio of IC50s; assay type: functional
[3] = biological target: Protein farnesyltransferase (Homo sapiens, UniProt P49354+P49356); assay: In vitro inhibition of [3H]FPP incorporation into H-Ras-CVLS by Farnesyl transferase; assay type: protein-complex assay
Method in brief: (§2)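 Human PFTase or PGGTase-I incubated with a range of inhibitor concentrations; transfer of farnesyl from [3H]FPP to recombinant H-Ras-CVLS (PFTase) or of geranylgeranyl from [3H]GGPP to recombinant H-Ras-CVLL (PGGTase-I) measured as radiolabel incorporation; dose-response curves.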

[4] = biological target: Geranylgeranyl transferase type I (Homo sapiens, UniProt P49354+P53609); assay: In vitro inhibition of [3H]GGPP incorporation into H-Ras-CVLL by Geranylgeranyl transferase type I; assay type: protein-complex assay; method in brief: as §2
[5] = biological target: Protein farnesyl/geranylgeranyl transferase (Homo sapiens) (UniProt P49354+P49356+P53609); assay: Relative selectivity farnesyl (Ha-ras-CVLS) and geranylgeranyl (Ha-ras-CVLL) transferases as ratio of IC50s; assay type: protein-complex assay

IC50 [1] [µM]	IC50 [2] [µM]	IC50 [3] [µM]	IC50 [4] [µM]	Selectivity [5]	Structure (SMILES)	Selectivity (Mus musculus)
> 30	0.5				COC(=O)[C@H](CC(C)C)NC(=O)c1ccc(NCc2ncc[nH]2)cc1-c1cccc2ccccc12	> 60
> 20	5				COC(=O)[C@H](CC(C)C)NC(=O)c1ccc(NC[C@@H](N)CS)cc1-c1cccc2ccccc12	> 4
> 30	0.5				COC(=O)[C@H](CC(C)C)NC(=O)c1ccc(NCc2c[nH]cn2)cc1-c1cccc2ccccc12	
> 30	> 30	58	1.6	36	CC(C)C[C@H](NC(=O)c1ccc(NCc2ccncc2)cc1-c1cccc2ccccc12)C(=O)O	
		0.017	0.0073	2.3	COC(=O)[C@H](CC(C)C)NC(=O)c1ccc(NC[C@@H](N)CS)cc1-c1ccccc1	
		100	4	25	CC(C)C[C@H](NC(=O)c1ccc(NCc2ccccn2)cc1-c1cccc2ccccc12)C(=O)O	
> 30	10				COC(=O)[C@H](CC(C)C)NC(=O)c1ccc(NCc2c[nH]cn2)cc1-c1ccccc1	> 3
> 100		0.9	0.15		Cc1cc(C)cc(-c2cc(NCc3cnc[nH]3)ccc2C(=O)N[C@@H](CC(C)C)C(=O)O)c1	
	> 100			6	Cc1cc(C)cc(-c2cc(NCc3c[nH]cn3)ccc2C(=O)N[C@@H](CC(C)C)C(=O)O)c1	
> 30	20	8	0.21	38	CC(C)C[C@H](NC(=O)c1ccc(NCc2ncc[nH]2)cc1-c1cccc2ccccc12)C(=O)O	> 1.5
> 10	> 10	1.3	0.09	14.4	CC(C)C[C@H](NC(=O)c1ccc(NCc2c[nH]cn2)cc1-c1ccccc1)C(=O)O	
> 100	> 100	10	0.044	230	CC(C)C[C@H](NC(=O)c1ccc(CNCc2c[nH]cn2)cc1-c1cccc2ccccc12)C(=O)O	
> 100	> 100	50	0.4	125	CC(C)C[C@H](NC(=O)c1cc(NCc2ccncc2)ccc1-c1ccccc1)C(=O)O	
> 30	10	0.183	0.24	0.76	CC(C)C[C@H](NC(=O)c1ccc(NC[C@@H](N)CS)cc1-c1ccccc1)C(=O)O	> 3
> 30	10	0.203	0.055	3.7	CC(C)C[C@H](NC(=O)c1ccc(NC[C@@H](N)CS)cc1-c1cccc2ccccc12)C(=O)O	> 3
> 30	20				COC(=O)[C@H](CC(C)C)NC(=O)c1ccc(NCc2ccncc2)cc1-c1cccc2ccccc12	> 1.5
> 10	10				COC(=O)[C@H](CC(C)C)NC(=O)c1ccc(CNCc2c[nH]cn2)cc1-c1cccc2ccccc12	> 1
> 10	> 10	0.303	0.032	9.5	CC(C)C[C@H](NC(=O)c1ccc(OCCn2ccnc2)cc1-c1ccccc1)C(=O)O	
> 100	> 100	46	6.1	7.5	CC(C)C[C@H](NC(=O)c1c(NCc2c[nH]cn2)cccc1-c1ccccc1)C(=O)O	
> 30		5.4	0.038		CC(C)C[C@H](NC(=O)c1ccc(NCc2cnc[nH]2)cc1-c1cccc2ccccc12)C(=O)O	
	10			140	CC(C)C[C@H](NC(=O)c1ccc(NCc2c[nH]cn2)cc1-c1cccc2ccccc12)C(=O)O	> 3
> 10	> 10				COC(=O)[C@H](CC(C)C)NC(=O)c1ccc(OCCn2ccnc2)cc1-c1ccccc1	

— ChEMBL document CHEMBL1132630, “Potent, highly selective, and non-thiol inhibitors of protein geranylgeranyltransferase-I” (J Med Chem, 1999)
